Calls of active or inactive are those of the source. No cut-off for these calls is given here.
Experiments:
[1] = molecular target: T1, Orexin receptor type 2 (Homo sapiens, UniProt O43614); test: Displacement of [125I]-orexin-A from human OX2 receptor expressed in CHO cells after 30 mins by liquid scintillation counting analysis; format: cell-based
T1 sequence (O43614 whole entry): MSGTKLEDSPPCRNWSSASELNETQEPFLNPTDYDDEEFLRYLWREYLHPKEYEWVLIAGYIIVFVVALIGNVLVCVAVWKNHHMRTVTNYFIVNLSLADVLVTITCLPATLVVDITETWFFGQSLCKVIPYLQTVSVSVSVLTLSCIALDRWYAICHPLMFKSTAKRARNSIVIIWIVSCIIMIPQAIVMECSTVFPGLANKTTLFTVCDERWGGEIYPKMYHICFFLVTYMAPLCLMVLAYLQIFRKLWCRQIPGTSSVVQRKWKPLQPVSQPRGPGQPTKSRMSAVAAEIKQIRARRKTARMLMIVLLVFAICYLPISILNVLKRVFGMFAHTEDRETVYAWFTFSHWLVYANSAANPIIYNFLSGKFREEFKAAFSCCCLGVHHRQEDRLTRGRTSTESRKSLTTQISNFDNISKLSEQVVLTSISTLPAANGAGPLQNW
In short: (§1)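 CHO membranes expressing human OX1R or OX2R (5 μg protein) incubated 30 min at rt with compound and [125I]-orexin A (2 nM stock) in HEPES buffer pH 7.5 with MgCl2, CaCl2, BSA. Nonspecific binding with 10 μM orexin A. Wells washed with HEPES/525 mM NaCl and DPM counted. % inhibition from test, control and nonspecific counts; mean of three wells.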

[2] = Ratio of flux ratio in pig LLC cells expressing MDR1 to flux ratio on pig LLC-PK1 cells; format: ADME, cell-based, Sus scrofa
In short: (§2)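 LLC-PK1 and LLC-MDR1 monolayers, 5 days post-seeding, preincubated 2 h at 37 °C in HBSS/10 mM HEPES. Compound added apically or basally, 2 h at 37 °C; opposite side assayed by LC-MS. Papp = Q/t/C0/A; FR = Papp(b→a)/Papp(a→b); corrected FR = FR(LLC-MDR1)/FR(LLC-PK1).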

[3] = molecular target: T2, Orexin/Hypocretin receptor type 1 (Homo sapiens, UniProt O43613); test: Displacement of [125I]-orexin-A from human OX1 receptor expressed in CHO cells after 30 mins by liquid scintillation counting analysis; format: cell-based; in short: as §1
T2 sequence (O43613 whole entry): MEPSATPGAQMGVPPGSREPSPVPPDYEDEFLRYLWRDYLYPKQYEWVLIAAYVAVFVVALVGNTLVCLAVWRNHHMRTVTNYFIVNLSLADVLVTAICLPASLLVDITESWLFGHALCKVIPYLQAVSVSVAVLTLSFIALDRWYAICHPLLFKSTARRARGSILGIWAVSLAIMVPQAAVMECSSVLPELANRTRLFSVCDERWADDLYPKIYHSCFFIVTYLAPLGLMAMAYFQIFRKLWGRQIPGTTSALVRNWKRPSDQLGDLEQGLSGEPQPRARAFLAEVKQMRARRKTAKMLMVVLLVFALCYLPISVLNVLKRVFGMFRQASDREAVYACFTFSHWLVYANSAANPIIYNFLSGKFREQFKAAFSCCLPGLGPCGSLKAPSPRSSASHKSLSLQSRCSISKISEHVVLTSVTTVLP

[4] = Octanol-phosphate buffer partition coefficient, log D of the compound at pH 7.4 by Shake flask method; format: physicochemical
In short: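 [11C]-labelled compound (about 200 000 cpm) in n-octanol and 0.1 M PBS pH 7.4, vortexed 3 min at rt and centrifuged; weighed aliquots of each phase γ-counted, with the organic layer repartitioned until stable. log D = log(cpm/g octanol ÷ cpm/g PBS); triplicate.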

[5] = Flux ratio of permeability from apical to basolateral to basolateral to apical side in pig LLC cells expressing MDR1 after 2 hrs; format: ADME, cell-based, Sus scrofa; in short: as §2
[6] = test system: LLC-PK1; test: Flux ratio of permeability from apical to basolateral to basolateral to apical side in pig LLC-PK1 cells after 2 hrs; format: ADME, cell-based, Sus scrofa; conditions: llc-pk1, 2 h; in short: as §2
[7] = test system: Thalamus; test: Drug uptake in P-gp-knockout rat thalamus at 78.7 to 189.8 MBq, iv after 90 mins by PET analysis; format: ADME, organism-based; conditions: in vivo, 1.5 h
In short: (§3)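 Male Mdr1a-knockout rats (410−500 g) under 1.5% isoflurane at 37 °C; [11C] tracer 78.7−189.8 MBq by tail vein. 90 min list-mode microPET scan with filtered back-projection; ROIs drawn on MRI template; decay-corrected %ID/mL, n = 3. Blocking: unlabeled compound 10 mg/kg po in 5% DMSO/10% cremophor in 10 mM HCl, given 1 h before tracer.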

[8] = Drug uptake in P-gp-knockout rat neocortex at 78.7 to 189.8 MBq, iv after 90 mins by PET analysis; format: ADME, organism-based; conditions: in vivo, 1.5 h; in short: as §3
[9] = test system: Hippocampus; test: Drug uptake in P-gp-knockout rat hippocampus at 78.7 to 189.8 MBq, iv after 90 mins by PET analysis; format: ADME, organism-based; conditions: in vivo, 1.5 h; in short: as §3
[10] = test system: Cerebellum; test: Drug uptake in P-gp-knockout rat cerebellum at 78.7 to 189.8 MBq, iv after 90 mins by PET analysis in presence of 10 mg/kg, po unlabeled compound; format: ADME, organism-based; set-up: dose 10 mg/kg, route oral; conditions: in vivo, 1.5 h; in short: as §3
[11] = molecular target: T3, Orexin receptor type 2 (Rattus norvegicus) (UniProt P56719); test: Binding affinity to OX2 receptor in coronal rat brain neocortex layer 6 at 2.5 nM by autoradiography; format: tissue-based; conditions: tested as the 11C-labelled form
T3 sequence (whole entry): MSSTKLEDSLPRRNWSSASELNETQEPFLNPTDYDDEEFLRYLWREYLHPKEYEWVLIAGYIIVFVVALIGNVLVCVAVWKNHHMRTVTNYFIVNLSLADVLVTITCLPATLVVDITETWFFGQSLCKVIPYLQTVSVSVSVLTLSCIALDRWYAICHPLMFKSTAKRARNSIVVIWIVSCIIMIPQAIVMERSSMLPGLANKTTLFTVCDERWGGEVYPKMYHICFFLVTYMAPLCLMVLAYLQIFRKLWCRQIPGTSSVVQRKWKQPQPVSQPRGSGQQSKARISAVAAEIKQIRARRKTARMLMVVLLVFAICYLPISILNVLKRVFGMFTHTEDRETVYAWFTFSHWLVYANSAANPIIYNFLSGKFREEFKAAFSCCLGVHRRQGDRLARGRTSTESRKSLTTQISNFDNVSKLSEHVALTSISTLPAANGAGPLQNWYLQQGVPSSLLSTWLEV
In short: (§4)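 Rat brain sections (20 μm) preincubated 20 min at rt in 25 mM HEPES pH 7.4 with 5 mM MgCl2 and 1 mM CaCl2, then incubated 60 min at rt with 11C radioligand; nonspecific binding with 10 μM unlabeled compound. Sections washed three times in cold water, dried, exposed to imaging plate 1 h alongside calibrated radioactive standards.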

[12] = molecular target: T3, Orexin receptor type 2 (Rattus norvegicus); test: Binding affinity to OX2 receptor in coronal rat hypothalamus at 2 nM by autoradiography; conditions: tested as the 11C-labelled form; in short: as §4
[13] = molecular target: T3, Orexin receptor type 2 (Rattus norvegicus); test: Binding affinity to OX2 receptor in coronal rat neocortex layer 6 at 2 nM by autoradiography; conditions: tested as the 11C-labelled form; in short: as §4

Row | Structure (SMILES) | Ki [1] | Ratio [2] | Ki [3] | logD [4] | Ratio [5] | Ratio [6] | Drug uptake [7] | Drug uptake [8] | Drug uptake [9] | Drug uptake [10] | Activity [11] | Activity [12] | Activity [13]
1 | COc1nc(NC(=O)[C@@H]2C[C@@]2(COc2cnc(C)nc2C)c2cccc(F)c2)ccc1F | 2 nM | 1.21 | 12 nM | 3.6 | 0.98 | 0.81 |  |  |  |  |  |  | 
2 | Cc1ncc(OC[C@@]2(c3cccc(F)c3)C[C@H]2C(=O)Nc2ccc(C#N)cn2)c(C)n1 | 5 nM | 1.76 | 32 nM |  | 1.92 | 1.09 |  |  |  |  |  |  | 
3 | Cc1ncc(OC[C@@]2(c3cccc(F)c3)C[C@H]2C(=O)Nc2cc(O[11CH3])c(F)cn2)c(C)n1 |  |  |  | 2.93 |  |  | Active | Active | Active | Not Active |  |  | 
4 | COc1cc(NC(=O)[C@@H]2C[C@@]2(COc2cnc(C)nc2C)c2cccc(F)c2)ncc1F | 2 nM | 2.06 | 3 nM | 2.93 | 2.45 | 1.19 |  |  |  |  | Active | Active | Active
5 | Cc1ncc(OC[C@@]2(c3cccc(F)c3)C[C@H]2C(=O)Nc2ccc(F)c(O[11CH3])n2)c(C)n1 |  |  |  | 3.6 |  |  |  |  |  |  |  |  | 

Reference: ChEMBL document CHEMBL2424641, “Synthesis and evaluation of novel radioligands for positron emission tomography imaging of the orexin-2 receptor” (J Med Chem, 2013)
